{"source": "ChEMBL document CHEMBL1154048", "about": "“Design, synthesis and pharmacological evaluation of new 1-[3-(4-arylpiperazin-1-yl)-2-hydroxy-propyl]-3,3-diphenylpyrrolidin-2-one derivatives with antiarrhythmic, antihypertensive, and alpha-adrenolytic activity” (Eur J Med Chem, 2009)", "key": {"[1]": {"tested_on": "Rattus norvegicus", "experiment": "Hypotensive activity in normotensive Wistar rat assessed as diastolic blood pressure at 2.5 mg/kg, iv after 20 mins (Rvb=107.2 +/- 7.3 mmHg)", "assay_type": "functional, Artery"}, "[2]": {"tested_on": "Rattus norvegicus", "experiment": "Hypotensive activity in normotensive Wistar rat assessed as systolic blood pressure at 2.5 mg/kg, iv after 10 mins (Rvb=125.6 +/- 7.6 mmHg)", "assay_type": "functional, Artery"}, "[3]": {"tested_on": "Rattus norvegicus", "experiment": "Hypotensive activity in normotensive Wistar rat assessed as diastolic blood pressure at 2.5 mg/kg, iv after 60 mins (Rvb=107.2 +/- 7.3 mmHg)", "assay_type": "functional, Artery"}, "[4]": {"tested_on": "Rattus norvegicus", "experiment": "Hypotensive activity in normotensive Wistar rat assessed as systolic blood pressure at 2.5 mg/kg, iv after 20 mins (Rvb=125.6 +/- 7.6 mmHg)", "assay_type": "functional, Artery"}, "[5]": {"tested_on": "Rattus norvegicus", "experiment": "Hypotensive activity in normotensive Wistar rat assessed as systolic blood pressure at 5 mg/kg, iv after 20 mins (Rvb=139 +/- 0.6 mmHg)", "assay_type": "functional, Artery"}, "[6]": {"tested_on": "Rattus norvegicus", "experiment": "Hypotensive activity in normotensive Wistar rat assessed as systolic blood pressure at 5 mg/kg, iv after 5 mins (Rvb=139 +/- 0.6 mmHg)", "assay_type": "functional, Artery"}, "[7]": {"tested_on": "Rattus norvegicus", "experiment": "Hypotensive activity in normotensive Wistar rat assessed as systolic blood pressure at 5 mg/kg, iv after 30 mins (Rvb=139 +/- 0.6 mmHg)", "assay_type": "functional, Artery"}, "[8]": {"tested_on": "Rattus norvegicus", "experiment": "Hypotensive activity in normotensive Wistar rat assessed as diastolic blood pressure at 5 mg/kg, iv after 60 mins (Rvb=120 +/- 1.7 mmHg)", "assay_type": "functional, Artery"}, "[9]": {"tested_on": "Rattus norvegicus", "experiment": "Hypotensive activity in normotensive Wistar rat assessed as diastolic blood pressure at 5 mg/kg, iv after 30 mins (Rvb=120 +/- 1.7 mmHg)", "assay_type": "functional, Artery"}, "[10]": {"tested_on": "Rattus norvegicus", "experiment": "Hypotensive activity in normotensive Wistar rat assessed as systolic blood pressure at 5 mg/kg, iv after 60 mins (Rvb=139 +/- 0.6 mmHg)", "assay_type": "functional, Artery"}, "[11]": {"tested_on": "Rattus norvegicus", "experiment": "Hypotensive activity in normotensive Wistar rat assessed as systolic blood pressure at 5 mg/kg, iv after 30 mins (Rvb=140.5 +/- 1.1 mmHg)", "assay_type": "functional, Artery"}, "[12]": {"tested_on": "Rattus norvegicus", "experiment": "Hypotensive activity in normotensive Wistar rat assessed as diastolic blood pressure at 5 mg/kg, iv after 60 mins (Rvb=125.5 +/- 0.6 mmHg)", "assay_type": "functional, Artery"}, "[13]": {"tested_on": "Rattus norvegicus", "experiment": "Hypotensive activity in normotensive Wistar rat assessed as diastolic blood pressure at 5 mg/kg, iv after 20 mins (Rvb=125.5 +/- 0.6 mmHg)", "assay_type": "functional, Artery"}, "[14]": {"tested_on": "Rattus norvegicus", "experiment": "Hypotensive activity in normotensive Wistar rat assessed as systolic blood pressure at 5 mg/kg, iv after 5 mins (Rvb=140.5 +/- 1.1 mmHg)", "assay_type": "functional, Artery"}, "[15]": {"tested_on": "Rattus norvegicus", "experiment": "Hypotensive activity in normotensive Wistar rat assessed as systolic blood pressure at 5 mg/kg, iv after 20 mins (Rvb=140.5 +/- 1.1 mmHg)", "assay_type": "functional, Artery"}, "[16]": {"tested_on": "Rattus norvegicus", "experiment": "Hypotensive activity in normotensive Wistar rat assessed as systolic blood pressure at 5 mg/kg, iv after 30 mins (Rvb=142.5 +/- 3.6 mmHg)", "assay_type": "functional, Artery"}, "[17]": {"tested_on": "Rattus norvegicus", "experiment": "Hypotensive activity in normotensive Wistar rat assessed as diastolic blood pressure at 5 mg/kg, iv after 60 mins (Rvb=127 +/- 8.1 mmHg)", "assay_type": "functional, Artery"}, "[18]": {"biological_target": "T1, Alpha-1D adrenergic receptor (Rattus norvegicus, UniProt P23944)", "T1 sequence (P23944 whole entry)": "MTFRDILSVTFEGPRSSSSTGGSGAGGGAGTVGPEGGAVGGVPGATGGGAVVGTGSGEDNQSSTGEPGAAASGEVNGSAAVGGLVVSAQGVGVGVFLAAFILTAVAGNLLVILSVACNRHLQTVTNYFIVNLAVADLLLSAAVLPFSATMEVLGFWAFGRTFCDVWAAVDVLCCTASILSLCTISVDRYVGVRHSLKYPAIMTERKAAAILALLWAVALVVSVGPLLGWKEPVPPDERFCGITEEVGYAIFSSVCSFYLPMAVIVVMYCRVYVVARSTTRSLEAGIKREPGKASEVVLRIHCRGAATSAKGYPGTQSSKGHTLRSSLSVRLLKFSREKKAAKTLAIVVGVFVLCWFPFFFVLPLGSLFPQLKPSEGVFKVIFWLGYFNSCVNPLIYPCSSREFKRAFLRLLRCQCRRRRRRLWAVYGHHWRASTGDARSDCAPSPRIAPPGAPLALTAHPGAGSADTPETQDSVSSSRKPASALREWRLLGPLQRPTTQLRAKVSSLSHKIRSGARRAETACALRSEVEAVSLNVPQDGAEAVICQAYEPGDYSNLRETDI", "experiment": "(§1) Antagonist activity at Alpha-1D adrenoceptor in Wistar rat thoracic aorta assessed as inhibition of noradrenaline-induced contraction after 30 mins", "assay_type": "functional, tissue-based", "settings": "read-out: pA2 (converted)", "in_short": "(§2)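 Male Wistar rats (200–350 g) were anaesthetized with thiopental 75 mg/kg ip. Endothelium-denuded thoracic aorta rings (~4 mm) were held in Krebs–Henseleit at 37 °C, pH 7.4, gassed O2/CO2 19:1, at 2 g tension and equilibrated 3 h. Two cumulative noradrenaline curves were run 60 min apart, with 30 min antagonist incubation and continuous propranolol. EC50 came from non-linear regression, and Schild plots gave pA2. n = 5–8.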"}, "[19]": {"biological_target": "T2, Alpha-1D adrenergic receptor (Rattus norvegicus) (UniProt P23944)", "T2 sequence (whole entry)": "T1 sequence (P23944 whole entry)", "experiment": "as §1", "assay_type": "functional, tissue-based", "in_short": "as §2"}, "[20]": {"biological_target": "Guinea pig spleen α1B (Cavia porcellus, UniProt H0WBQ9)", "experiment": "Antagonist activity at Alpha-1B adrenoceptor in guinea pig spleen assessed as inhibition of noradrenaline-induced contraction after 30 mins", "assay_type": "functional, tissue-based", "settings": "read-out: pA2 (converted)", "in_short": "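Guinea-pig spleen strips equilibrated 100 min with repeated noradrenaline stimulation and washout. Two cumulative noradrenaline concentration–response curves were run 60 min apart, before and after a 30 min antagonist incubation, with propranolol present throughout to block β-adrenoceptors. Contraction was expressed as % of the first-curve maximum. EC50 was fitted by non-linear regression, and Schild analysis of concentration ratios gave pA2. n ≥ 5.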"}, "[21]": {"tested_on": "Rattus norvegicus", "experiment": "Hypotensive activity in normotensive Wistar rat assessed as diastolic blood pressure at 5 mg/kg, iv after 30 mins (Rvb=119 +/- 1.2 mmHg)", "assay_type": "functional, Artery"}, "[22]": {"tested_on": "Rattus norvegicus", "experiment": "Hypotensive activity in normotensive Wistar rat assessed as diastolic blood pressure at 5 mg/kg, iv after 20 mins (Rvb=119 +/- 1.2 mmHg)", "assay_type": "functional, Artery"}, "[23]": {"tested_on": "Rattus norvegicus", "experiment": "Hypotensive activity in normotensive Wistar rat assessed as diastolic blood pressure at 5 mg/kg, iv after 30 mins (Rvb=126 +/- 4.6 mmHg)", "assay_type": "functional, Artery"}, "[24]": {"tested_on": "Rattus norvegicus", "experiment": "Hypotensive activity in normotensive Wistar rat assessed as systolic blood pressure at 5 mg/kg, iv after 30 mins (Rvb=141.3 +/- 6.4 mmHg)", "assay_type": "functional, Artery"}, "[25]": {"tested_on": "Rattus norvegicus", "experiment": "Hypotensive activity in normotensive Wistar rat assessed as diastolic blood pressure at 5 mg/kg, iv after 5 mins (Rvb=126 +/- 4.6 mmHg)", "assay_type": "functional, Artery"}, "[26]": {"tested_on": "Rattus norvegicus", "experiment": "Hypotensive activity in normotensive Wistar rat assessed as diastolic blood pressure at 5 mg/kg, iv after 10 mins (Rvb=126 +/- 4.6 mmHg)", "assay_type": "functional, Artery"}, "[27]": {"tested_on": "Rattus norvegicus", "experiment": "Hypotensive activity in normotensive Wistar rat assessed as systolic blood pressure at 5 mg/kg, iv after 5 mins (Rvb=141.3 +/- 6.4 mmHg)", "assay_type": "functional, Artery"}, "[28]": {"tested_on": "Rattus norvegicus", "experiment": "Hypotensive activity in normotensive Wistar rat assessed as diastolic blood pressure at 5 mg/kg, iv after 20 mins (Rvb=126 +/- 4.6 mmHg)", "assay_type": "functional, Artery"}}, "data": [{"smiles": "COc1ccc(N2CCN(CC(O)CN3CCC(c4ccccc4)(c4ccccc4)C3=O)CC2)cc1.Cl.Cl", "note": "(stereo not drawn)", "values": [{"measurement": "Activity", "setting": "[1]", "value": 89.8, "unit": "mmHg"}, {"measurement": "Activity", "setting": "[2]", "value": 115.2, "unit": "mmHg"}, {"measurement": "Activity", "setting": "[3]", "value": 88.2, "unit": "mmHg"}, {"measurement": "Activity", "setting": "[4]", "value": 107.6, "unit": "mmHg"}]}, {"smiles": "COc1ccccc1N1CCN(CC(O)CN2CCC(c3ccccc3)(c3ccccc3)C2=O)CC1.Cl.Cl", "note": "(stereo not drawn)", "values": [{"measurement": "Activity", "setting": "[5]", "value": 118, "unit": "mmHg"}, {"measurement": "Activity", "setting": "[6]", "value": 125, "unit": "mmHg"}, {"measurement": "Activity", "setting": "[7]", "value": 116, "unit": "mmHg"}, {"measurement": "Activity", "setting": "[8]", "value": 98, "unit": "mmHg"}, {"measurement": "Activity", "setting": "[9]", "value": 102.5, "unit": "mmHg"}, {"measurement": "Activity", "setting": "[10]", "value": 112, "unit": "mmHg"}]}, {"smiles": "Cl.Cl.O=C1N(CC(O)CN2CCN(c3ccccc3)CC2)CCC1(c1ccccc1)c1ccccc1", "note": "(stereo not drawn)", "values": [{"measurement": "Activity", "setting": "[11]", "value": 129, "unit": "mmHg"}, {"measurement": "Activity", "setting": "[12]", "value": 109.5, "unit": "mmHg"}, {"measurement": "Activity", "setting": "[13]", "value": 116.5, "unit": "mmHg"}, {"measurement": "Activity", "setting": "[14]", "value": 135.5, "unit": "mmHg"}, {"measurement": "Activity", "setting": "[15]", "value": 135.5, "unit": "mmHg"}]}, {"smiles": "CCOc1ccccc1N1CCN(CC(O)CN2CCC(c3ccccc3)(c3ccccc3)C2=O)CC1.Cl.Cl", "note": "(stereo not drawn)", "values": [{"measurement": "Activity", "setting": "[16]", "value": 113.5, "unit": "mmHg"}, {"measurement": "Activity", "setting": "[17]", "value": 95.5, "unit": "mmHg"}, {"measurement": "Kb", "setting": "[18]", "value": 55, "unit": "nM"}, {"measurement": "Activity", "setting": "[19]", "value": "Dose-dependent effect"}, {"measurement": "Kb", "setting": "[20]", "value": 281, "unit": "nM"}]}, {"smiles": "Cl.Cl.O=C1N(CC(O)CN2CCN(c3ccccc3C(F)(F)F)CC2)CCC1(c1ccccc1)c1ccccc1", "note": "(stereo not drawn)", "values": [{"measurement": "Activity", "setting": "[21]", "value": 103, "unit": "mmHg"}, {"measurement": "Activity", "setting": "[22]", "value": 104, "unit": "mmHg"}]}, {"smiles": "Cc1ccccc1N1CCN(CC(O)CN2CCC(c3ccccc3)(c3ccccc3)C2=O)CC1.Cl.Cl", "note": "(stereo not drawn)", "values": [{"measurement": "Activity", "setting": "[23]", "value": 117.7, "unit": "mmHg"}, {"measurement": "Activity", "setting": "[24]", "value": 133, "unit": "mmHg"}, {"measurement": "Activity", "setting": "[25]", "value": 116.7, "unit": "mmHg"}, {"measurement": "Activity", "setting": "[26]", "value": 118, "unit": "mmHg"}, {"measurement": "Activity", "setting": "[27]", "value": 132.3, "unit": "mmHg"}, {"measurement": "Activity", "setting": "[28]", "value": 119.7, "unit": "mmHg"}]}]}
